From ChEMBL document CHEMBL1123921, “Quinolonecarboxylic acids. 2. Synthesis and antibacterial evaluation of 7-oxo-2,3-dihydro-7H-pyrido[1,2,3-de][1,4]benzothiazine-6-carboxylic acids” (J Med Chem, 1987)
≈ marks a conversion by molar mass, not a printed value.

Columns and labels:
[1] = Total clearance was determined in rat at 10 mg/kg intraperitoneal dosage; type: ADME, organism-based; set-up: dose 10 mg/kg, route intraperitoneal; details: in vivo, ip, read-out: Clearance (converted)
Summary of the method: (§1)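 Fasted male Wistar rats (180–230 g) given the drug ip in carboxymethyl cellulose. Plasma and urine extracted with CHCl₃ from citrate buffer pH 6.2 with internal standard. Analysis by reverse-phase C-18 HPLC, 0.1% AcOH/MeOH gradient, 245 nm UV. Urinary clearance and total clearance derived as pharmacokinetic parameters.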

[2] = Urinary clearance was determined in rat at 25 mg/kg os dosage; type: ADME, organism-based; set-up: dose 25 mg/kg; details: urine, po, read-out: CL_renal (converted)
Summary of the method: (§2)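 Fasted male Wistar rats (180–230 g) dosed orally, suspended in carboxymethyl cellulose. Plasma and urine assayed by HPLC: sample plus internal standard and citrate buffer (0.1 M, pH 6.2), extracted into CHCl₃, dried, redissolved in MeOH. Separation on C-18 with 0.1% AcOH/MeOH gradient, UV detection at 245 nm.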

Homo sapiens = test: Urinary clearance was determined at 100 mg/kg oral dosage in human; type: ADME, organism-based, Urine; set-up: dose 100 mg/kg, route oral; details: in vivo
Summary of the method: (§3)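 Four healthy volunteers of both sexes took oral capsules (100 mg units) at three dose levels. Venous blood drawn into heparinized tubes and plasma obtained by low-speed centrifugation. Urine collected. Unchanged drug in plasma and urine determined by C-18 HPLC after CHCl₃ extraction, with UV detection at 245 nm.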

[3] = Peak plasma concentration at a dose of 100 mg/kg, os route in rat suspended in carboxymethyl cellulose (CMC); type: ADME, organism-based; set-up: dose 100 mg/kg; details: po, read-out: Activity; summary of the method: as §2
[4] = Half life period was determined for the compound at 200 mg/kg concentration, oral route in human; type: ADME, organism-based; set-up: dose 200 mg/kg, route oral; details: in vivo; summary of the method: as §3
[5] = Half life period was determined for the compound at 400 mg/kg concentration, oral route in human; type: ADME, organism-based; set-up: dose 400 mg/kg, route oral; details: in vivo; summary of the method: as §3
[6] = Time taken for peak plasma concentration at a dose of 100 mg/kg, oral route in human; type: ADME, organism-based; set-up: dose 100 mg/kg, route oral; summary of the method: as §3
[7] = Time taken for peak plasma concentration at a dose of 20 mg/kg, oral route in dog(beagle) suspended in carboxymethyl cellulose (CMC); type: ADME, organism-based, Canis lupus familiaris; set-up: dose 20 mg/kg, route oral
Summary of the method: (§4)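 Four male beagle dogs or two Macaca fascicularis monkeys dosed orally, suspended in carboxymethyl cellulose. Venous blood collected into heparinized tubes and plasma separated by low-speed centrifugation. Urine gathered in metabolic cages. Unchanged drug measured by C-18 HPLC (extraction, UV 245 nm).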

[8] = Half life period was determined for the compound at 10 mg/kg concentration, intraperitoneal route; details: in vivo, ip
[9] = Urinary excretion for the compound was evaluated as percent dose excreted at 400 mg/kg oral dosage in human; type: ADME, organism-based; set-up: dose 400 mg/kg, route oral; details: urine; summary of the method: as §3
[10] = Urinary excretion for the compound was evaluated as percent dose excreted at 50 mg/kg os dosage; type: ADME, organism-based; set-up: dose 50 mg/kg; details: urine, po; summary of the method: as §2
[11] = Urinary excretion for the compound was evaluated as percent dose excreted at 10 mg/kg intraperitoneal dosage; type: ADME, organism-based; set-up: dose 10 mg/kg, route intraperitoneal; details: urine, ip; summary of the method: as §1
[12] = Urinary excretion for the compound was evaluated as percent dose excreted at 200 mg/kg oral dosage in human; type: ADME, organism-based; set-up: dose 200 mg/kg, route oral; details: urine; summary of the method: as §3
[13] = Peak plasma concentration at a dose of 20 mg/kg, oral route in dog(beagle) suspended in carboxymethyl cellulose (CMC); type: ADME, organism-based, Canis lupus familiaris; set-up: dose 20 mg/kg, route oral; details: read-out: Activity; summary of the method: as §4
[14] = Peak plasma concentration at a dose of 400 mg/kg, oral route in human; type: ADME, organism-based; set-up: dose 400 mg/kg, route oral; details: read-out: Activity; summary of the method: as §3
[15] = Urinary excretion for the compound was evaluated as percent dose excreted at 25 mg/kg intraperitoneal dosage; type: ADME, organism-based; set-up: dose 25 mg/kg, route intraperitoneal; details: urine, ip; summary of the method: as §1
[16] = Urinary excretion for the compound was evaluated as percent dose excreted at 20 mg/kg oral dosage in dog (beagle);Range is between (8-10).; type: ADME, organism-based, Canis lupus familiaris; set-up: dose 20 mg/kg, route oral; details: urine; summary of the method: as §4
[17] = Time taken for peak plasma concentration at a dose of 25 mg/kg, os route in rat suspended in carboxymethyl cellulose (CMC); type: ADME, organism-based; set-up: dose 25 mg/kg; details: po; summary of the method: as §2
[18] = Time taken for peak plasma concentration at a dose of 400 mg/kg, oral route in human; type: ADME, organism-based; set-up: dose 400 mg/kg, route oral; summary of the method: as §3
[19] = Time taken for peak plasma concentration at a dose of 20 mg/kg, oral route in monkey (Macaca fascicularis) suspended in carboxymethyl cellulose (CMC); type: ADME, organism-based; set-up: dose 20 mg/kg, route oral; details: cynomolgus monkey; summary of the method: as §4
[20] = Time taken for peak plasma concentration at a dose of 200 mg/kg, oral route in human; type: ADME, organism-based; set-up: dose 200 mg/kg, route oral; summary of the method: as §3
[21] = Total clearance was determined in rat at 25 mg/kg intraperitoneal dosage; type: ADME, organism-based; set-up: dose 25 mg/kg, route intraperitoneal; details: in vivo, ip, read-out: Clearance (converted); summary of the method: as §1
[22] = Tissue levels determined 1 hr after peroral dose of 50 mg/kg in liver; details: po
[23] = Urinary clearance was determined in rat at 25 mg/kg intraperitoneal dosage; type: ADME, organism-based; set-up: dose 25 mg/kg, route intraperitoneal; details: urine, ip, read-out: CL_renal (converted); summary of the method: as §1
Enterobacter cloacae = test: In vitro antibacterial activity against clinical isolates of Enterobacter cloacae 041 (gram negative) by agar dilution assay.; type: functional
Summary of the method: (§5)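 Agar dilution on Isosensitest agar; compound incorporated by twofold serial dilution. Overnight broth cultures delivered by multipoint inoculator at 10⁵ CFU per point. Plates read after 18 h at 37 °C. MIC taken as the lowest concentration giving complete growth inhibition.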

Escherichia coli = test: In vitro antibacterial activity against clinical isolates of Escherichia coli 15 (gram negative) by agar dilution assay.; type: functional; summary of the method: as §5
[24] = Lethal dose after single iv administration to mouse was determined; type: toxicity, organism-based; details: in vivo
Morganella morganii = test: In vitro antibacterial activity against clinical isolates of Proteus morganii 27 (gram negative) by agar dilution assay.; type: functional; summary of the method: as §5
[25] = Ratio of tissue (kidney) levels to plasma levels after 1 hr of treatment; type: ADME
Summary of the method: (§6)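 Male Wistar rats received 50 mg/kg po and were killed at 1 and 15 h. Tissue homogenates and plasma extracted with CHCl₃ after adding internal standard and pH 6.2 citrate buffer. Drug quantified by C-18 HPLC with UV at 245 nm. Tissue level divided by plasma level.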

[26] = Ratio of tissue (liver) levels to plasma levels after 1 hr of treatment; type: ADME; summary of the method: as §6
[27] = Ratio of urinary excretion after os administration to ip administration; type: ADME, organism-based, Urine; details: in vivo
Summary of the method: (§7)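 Fasted male Wistar rats (180–230 g), drug suspended in carboxymethyl cellulose, given orally or ip. Plasma (heparinized) and urine from metabolic cages were sampled at various times. The unchanged drug was measured by HPLC after CHCl3 extraction at pH 6.2 with an internal standard, on a C-18 column with an AcOH/MeOH gradient and UV detection at 245 nm. Interassay and intraassay variability was about 10%.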

[28] = Ratio of AUC from os administration to AUC from ip administration at a dose of 25 mg/kg; type: ADME, organism-based; set-up: dose 25 mg/kg, route intraperitoneal; details: in vivo; summary of the method: as §7
[29] = Plasma levels determined 1 hr after peroral dose of 50 mg/kg; details: po
[30] = Tissue levels determined 1 hr after peroral dose of 50 mg/kg in kidney; details: po
[31] = Lethal dose after single iv administration to rat was determined; type: toxicity, organism-based; details: in vivo
Summary of the method: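 Male Wistar rats (130-150 g) were given single intravenous doses at no fewer than three levels. Deaths were counted over 14 days, and LD50 was calculated by the Litchfield and Wilcoxon method.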

in vivo [32] = details: liver, po, 50 mg/kg
in vivo [33] = details: plasma, po, 50 mg/kg
in vivo [34] = details: ip, 25 mg/kg
in vivo [35] = details: po, 25 mg/kg
in vivo [36] = details: kidney, po, 50 mg/kg

## CN1CCN(c2c(F)cc3c(=O)c(C(=O)O)cn4c3c2SCC4)CC1 [RUFLOXACIN]
[1]
  CL/F: 4.22 mL/min/kg
[2]
  CL renal: 1.21 mL/min/kg
Homo sapiens
  CL_renal: 0.0933 mL/min/kg
[3]
  Cmax: 21000 ng/mL
[4]
  half-life: 35 h
[5]
  half-life: 32 h
[6]
  Tmax: 4 h
[7]
  Tmax: 4 h
[8]
  half-life: 9.9 h
[9]
  dose excreted: 33%
[10]
  dose excreted: 16.7%
[11]
  dose excreted: 26%
[12]
  dose excreted: 55%
[13]
  Cmax: 5700 ng/mL
[14]
  Cmax: 2730 ng/mL
[15]
  dose excreted: 22.2%
[16]
  dose excreted: 8%
[17]
  Tmax: 1 h
[18]
  Tmax: 2 h
[19]
  Tmax: 2 h
[20]
  Tmax: 4 h
[21]
  CL/F: 4.18 mL/min/kg
[22]
  concentration at 1 h: 80000 ng/mL
[23]
  CL renal: 0.79 mL/min/kg
Enterobacter cloacae
  MIC: < 0.39 µg/mL
Escherichia coli
  MIC: 0.78 µg/mL (≈ 2.15 µM)
[24]
  LD50: 224 mg/kg
Morganella morganii
  MIC: 1.56 µg/mL (≈ 4.29 µM)
[25]
  Kp at 1 h: 6
[26]
  Kp at 1 h: 8
[27]
  Ratio: 0.91
[28]
  Ratio: 0.85
[29]
  concentration at 1 h: 10000 ng/mL
[30]
  concentration at 1 h: 61000 ng/mL
[31]
  LD50: 285 mg/kg
In vivo [32]
  concentration at 15 h: 11000 ng/mL
In vivo [33]
  concentration at 15 h: 3000 ng/mL
In vivo [34]
  half-life: 9.9 h
In vivo [35]
  half-life: 8.7 h
In vivo [36]
  concentration at 15 h: 8000 ng/mL
